Numbering of substitutions follows the chain as printed. Like-named read-outs stand apart in the source and are kept apart here.
Tests used:
Assay type in all cases: biochemical
[1] = target: T1, E340N^‡ mutant bovine olfactory CNG channel (Bos taurus, UniProt Q03041, E340Q); test: Blockage of macroscopic current by external Ca2+ or Mg2+, outside-out patches
T1 sequence (Q03041 1-663 E340Q): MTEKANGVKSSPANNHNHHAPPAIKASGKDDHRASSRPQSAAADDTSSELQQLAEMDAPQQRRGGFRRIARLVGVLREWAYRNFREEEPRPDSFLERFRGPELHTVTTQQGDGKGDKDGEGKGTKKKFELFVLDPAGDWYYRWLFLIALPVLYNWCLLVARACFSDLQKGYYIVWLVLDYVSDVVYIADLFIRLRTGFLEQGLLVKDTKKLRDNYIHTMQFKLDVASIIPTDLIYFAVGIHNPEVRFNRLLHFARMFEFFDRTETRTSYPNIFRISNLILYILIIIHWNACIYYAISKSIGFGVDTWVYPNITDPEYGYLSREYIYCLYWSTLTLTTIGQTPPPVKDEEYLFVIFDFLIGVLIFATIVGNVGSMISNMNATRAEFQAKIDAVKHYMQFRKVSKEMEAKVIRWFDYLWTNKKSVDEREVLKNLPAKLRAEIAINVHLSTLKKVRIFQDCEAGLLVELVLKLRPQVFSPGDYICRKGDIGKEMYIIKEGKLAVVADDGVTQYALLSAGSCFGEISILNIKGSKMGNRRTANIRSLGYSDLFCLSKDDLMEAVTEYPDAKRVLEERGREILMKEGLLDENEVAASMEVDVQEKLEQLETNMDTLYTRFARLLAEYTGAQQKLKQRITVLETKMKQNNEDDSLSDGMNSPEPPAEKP
Outline: (§1)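 Xenopus oocytes injected with wild-type or mutant channel mRNA; outside-out patches with 100 μM cGMP in the pipette. Bath: 110 mM NaCl, 2 mM EDTA, 10 mM HEPES, pH 7.4, plus Ca2+ (NTA-buffered) or Mg2+ (EDTA-buffered); unbuffered above 0.1 mM. Five 1-s ramps (−80 to +80 mV) averaged, leak subtracted. Current normalised to divalent-free current at the same voltage, Hill-fitted per patch; Ki and n given as mean ± SD.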

[2] = target: T2, E340N mutant bovine olfactory CNG channel (Bos taurus, UniProt Q03041, E340N); test: as above; details: for Ki: mean ± SD
T2 sequence (Q03041 1-663 E340N): T1 sequence (Q03041 1-663 E340Q) with Q340N
Outline: as §1

[3] = target: T3, wild-type bovine olfactory CNG channel (α3 subunit) (Bos taurus, UniProt Q03041)
T3 sequence (Q03041 1-663): T1 sequence (Q03041 1-663 E340Q) with Q340E

[4] = external Mg2+, −80 mV, one experiment

## [Ca+2] [Ca^2+]
[1]; external Ca2+, +80 mV
  n, Hill coefficient of blockage: 0.5 ± 0.2
[1]; external Ca2+, +80 mV, mean ± SD
  Ki: 19 ± 12 mM
[1]; external Ca2+, −80 mV
  n, Hill coefficient of blockage: 0.4 ± 0.2
[1]; external Ca2+, −80 mV, mean ± SD
  Ki: 2.1 ± 0.6 mM
[2]; external Ca2+, +80 mV
  n, Hill coefficient of blockage: 0.6 ± 0.2
  Ki: 29 ± 6 mM
[2]; external Ca2+, −80 mV
  n, Hill coefficient of blockage: 0.6 ± 0.1
  Ki: 6.5 ± 4 mM
[3]; 1 mM Ca2+ in the patch pipette
  effect of external Ca2+ on K 1/2 for cAMP or cGMP: did not significantly affect K 1/2

## [Mg+2] [Mg^2+]
[1]; external Mg2+, +80 mV, one experiment
  n, Hill coefficient of blockage: 0.3
[1]; [4]
  Ki: 3.4 mM
  n, Hill coefficient of blockage: 0.5
[2]; external Mg2+, +80 mV
  n, Hill coefficient of blockage: 0.6 ± 0.1
  Ki: 50 ± 3.6 mM
[2]; external Mg2+, −80 mV
  n, Hill coefficient of blockage: 0.6 ± 0.1
  Ki: 17 ± 7.2 mM

## Nc1nc2c(ncn2[C@@H]2O[C@@H]3COP(=O)(O)O[C@H]3[C@H]2O)c(=O)[nH]1 [cGMP]
[3]; cGMP
  n(−80 mV), Hill coefficient: 2.7 ± 0.2
[3]; cGMP-gated current
  I(−80 mV)/I(+80 mV): 1.11 ± 0.03
[3]; read-out: K 1/2, cGMP, +80 mV
  EC50: 0.0026 ± 0.0006 mM
[3]; read-out: K 1/2, cGMP, −80 mV
  EC50: 0.0025 ± 0.0005 mM
[3]; read-out: K 1/2,cG, −80 mV, single patch, Fig. 1 fit
  EC50: 0.0032 mM
[3]; −80 mV, single patch, Fig. 1 fit
  n cG: 2.7
